Measured values as given in ChEMBL document CHEMBL5252663, “Evaluation of 1,3,4-Thiadiazole Carbonic Anhydrase Inhibitors for Gut Decolonization of Vancomycin-Resistant Enterococci” (ACS Med Chem Lett, 2023).
Converted amounts (≈) assume the structure as drawn. The source made the active and inactive calls. The rule behind the calls is not given here.

Columns and labels:
[1] = Distribution coefficient between 1-Octanol and PBS buffer, logD of the compound at pH 7.4 incubated for 140 mins by HPLC anlaysis; type: physicochemical; settings: 1-octanol/PBS buffer
Enterococcus faecium [2] = assay: Antibacterial activity against vancomycin-resistant Enterococcus faecium HM-952 infected in C57BL/6 mouse assessed as reduction in bacterial burden in feces at 20 mg/kg,po qd measured after 7 days of administration; type: functional; design: scale not given: the % may be the effect or the level left; settings: time 7 day
Method in brief: (§1)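 C57BL/6 mice given ampicillin in drinking water (0.5 g/L) for 7 days, then gavaged orally with 5.39 × 10^8 CFU/mL E. faecium HM-952. Colonization was allowed for 7 days. Randomized groups (n = 7) got 20 mg/kg by oral gavage once daily for 8 days. Vehicle was dimethylacetamide:20% propylene glycol:40% PEG 400:30% PBS. Fecal CFU was counted on days 0, 3, 5 and 7, and ileal and cecal CFU at day 9 after euthanasia. Comparison was against vehicle.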

Enterococcus faecium [3] = assay: Antibacterial activity against vancomycin-resistant Enterococcus faecium HM-952 infected in C57BL/6 mouse assessed as reduction in bacterial burden in feces at 20 mg/kg,po qd measured after 5 days of administration; type: functional; design: scale not given: the % may be the effect or the level left; method in brief: as §1
Enterococcus faecium [4] = assay: Antibacterial activity against Enterococcus faecium HM-952 assessed as inhibition of bacterial growth incubated for 18 to 20 hrs by broth microdilution assay; type: functional; settings: time 18-20 hrs
Enterococcus faecium [5] = assay: Antibacterial activity against vancomycin-resistant Enterococcus faecium HM-952 infected in C57BL/6 mouse assessed as log reduction in bacterial colony forming unit in feces at 20 mg/kg,po qd measured after 3 days of administration; type: functional; settings: time 3 day; method in brief: as §1
[6] = Aqueous solubility of the compound in PBS buffer at pH 7.4 by HPLC analysis; type: physicochemical
Method in brief: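 Solubility is measured in phosphate-buffered saline at pH 7.4 and quantified against a calibration curve whose highest point is 200 μM, so the upper reportable value is >200 μM.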

Enterococcus faecium [7] = assay: Antibacterial activity against vancomycin-resistant Enterococcus faecium HM-952 infected in C57BL/6 mouse assessed as reduction in bacterial burden in ileum at 20 mg/kg,po qd measured after 9 days of administration; type: functional; design: scale not given: the % may be the effect or the level left; settings: time 9 day; method in brief: as §1
Enterococcus faecium [8] = assay: Antibacterial activity against vancomycin-resistant Enterococcus faecium HM-952 infected in C57BL/6 mouse assessed as reduction in bacterial burden in feces at 20 mg/kg,po qd measured after 3 days of administration; type: functional; design: scale not given: the % may be the effect or the level left; method in brief: as §1
Enterococcus faecium [9] = assay: Antibacterial activity against vancomycin-resistant Enterococcus faecium HM-952 infected in C57BL/6 mouse assessed as log reduction in bacterial colony forming unit in feces at 20 mg/kg,po qd measured after 5 days of administration; type: functional; settings: time 5 day; method in brief: as §1
Enterococcus faecium [10] = assay: Antibacterial activity against vancomycin-resistant Enterococcus faecium HM-952 infected in C57BL/6 mouse assessed as reduction in bacterial burden in cecum at 20 mg/kg,po qd measured after 9 days of administration; type: functional; design: scale not given: the % may be the effect or the level left; settings: time 9 day; method in brief: as §1
Enterococcus faecium [11] = assay: Antibacterial activity against vancomycin-resistant Enterococcus faecium HM-952 infected in C57BL/6 mouse assessed as log reduction in bacterial colony forming unit in feces at 20 mg/kg,po qd measured after 7 days of administration; type: functional; settings: time 7 day; method in brief: as §1
Enterococcus faecium [12] = assay: Antibacterial activity against vancomycin-resistant Enterococcus faecium HM-952 infected in C57BL/6 mouse assessed as log reduction in bacterial colony forming unit in cecum at 20 mg/kg,po qd measured after 9 days of administration; type: functional; settings: time 9 day; method in brief: as §1
Enterococcus faecium [13] = assay: Antibacterial activity against vancomycin-resistant Enterococcus faecium HM-952 infected in C57BL/6 mouse assessed as log reduction in bacterial colony forming unit in ileum at 20 mg/kg,po qd measured after 9 days of administration; type: functional; settings: time 9 day; method in brief: as §1
[14] = Distribution coefficient between 1-Octanol and PBS buffer, logD of the compound at pH 6.5 incubated for 140 mins by HPLC anlaysis; type: physicochemical; settings: 1-octanol/PBS buffer
[15] = Permeability across apical to basolateral side in human Caco-2 cells assessed as drug recovery; type: ADME, cell-based; settings: read-out: Drug recovery
[16] = Efflux ratio of apparent permeability across basolateral to apical over apical to basolateral side in human Caco2 cells; type: ADME, cell-based; settings: Caco-2
Method in brief: (§2)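 Caco-2 monolayer transport measured in both directions, apical→basolateral and basolateral→apical, and reported as apparent permeability (×10–6 cm/s). Efflux ratio is calculated as Papp B→A divided by Papp A→B.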

[17] = Apparent permeability across basolateral to apical side in human Caco2 cells; type: ADME, cell-based; settings: Caco-2; method in brief: as §2
[18] = Apparent permeability across apical to basolateral side in human Caco2 cells; type: ADME, cell-based; settings: Caco-2; method in brief: as §2

SMILES	logD at 2.333 h [1]	Activity (Enterococcus faecium [2])	Activity (Enterococcus faecium [3]; time 5 day)	MIC (Enterococcus faecium [4])	Activity (Enterococcus faecium [5])	solubility [6]	Activity (Enterococcus faecium [7])	Activity (Enterococcus faecium [8]; time 3 day)	Activity (Enterococcus faecium [9])	Activity (Enterococcus faecium [10])	Activity (Enterococcus faecium [11])	Activity (Enterococcus faecium [12])	Activity (Enterococcus faecium [13])	logD at 2.333 h [14]	recovery [15]	efflux ratio [16]	Papp B→A [17]	Papp A→B [18]	Activity (Enterococcus faecium [3]; time 5.0 day)	Activity (Enterococcus faecium [8]; time 3.0 day)
NS(=O)(=O)c1nnc(NC(=O)CN2CCOCC2)s1	-1.38	99.3%	92.6%	1 µg/mL (≈ 3.25 µM)	1 log10CFU	127 µM (≈ 39 µg/mL)	97.6%	90%	1.13 log10CFU	98.8%	2.16 log10CFU	1.92 log10CFU	1.62 log10CFU	-0.97	–	–	–	–	–	–
CC(C)(C)CC(=O)Nc1nnc(S(N)(=O)=O)s1	1.36	99.3%	92.6%	0.03 µg/mL (≈ 0.108 µM)	1 log10CFU	> 200 µM	98.9%	90%	1.13 log10CFU	99.6%	2.16 log10CFU	2.36 log10CFU	1.98 log10CFU	1.55	80%	2.22	8.2 ×10⁻⁶ cm/s	3.7 ×10⁻⁶ cm/s	–	–
CC(=O)Nc1nnc(S(N)(=O)=O)s1 [ACETAZOLAMIDE]	–	99.3%	–	1 µg/mL (≈ 4.5 µM)	1 log10CFU	–	99.7%	90%	–	99.7%	2.16 log10CFU	2.59 log10CFU	2.59 log10CFU	–	–	–	–	–	Active	–
CC(=O)NC[C@H]1CN(c2ccc(N3CCOCC3)c(F)c2)C(=O)O1 [LINEZOLID]	–	91.5%	86.5%	1 µg/mL (≈ 2.96 µM)	–	–	–	–	0.87 log10CFU	–	1.07 log10CFU	–	–	–	–	–	–	–	–	Active
NS(=O)(=O)c1nnc(NC(=O)CCC2CCCCC2)s1	2.26	99.3%	92.6%	0.03 µg/mL (≈ 0.0942 µM)	1 log10CFU	33 µM (≈ 10.5 µg/mL)	94.1%	90%	1.13 log10CFU	97.3%	2.16 log10CFU	1.57 log10CFU	1.13 log10CFU	2.47	35%	2.17	–	–	–	–
